Changes are numbered by the printed parent chain. Like-named read-outs stand apart in the source and are kept apart here.
Legend:
[1] = ref Marsh and Phil 1990; cited from earlier work
[2] = system: rod and olfactory CNG channels; assay: Comparison of DAG analogues on cloned CNG channels; format: biochemical; conditions: data not shown
[3] = molecular target: T1, bovine rod CNG channel (CNG1, α homomultimer) (Bos taurus, UniProt Q00194); format: biochemical
T1 sequence (Q00194 1-690): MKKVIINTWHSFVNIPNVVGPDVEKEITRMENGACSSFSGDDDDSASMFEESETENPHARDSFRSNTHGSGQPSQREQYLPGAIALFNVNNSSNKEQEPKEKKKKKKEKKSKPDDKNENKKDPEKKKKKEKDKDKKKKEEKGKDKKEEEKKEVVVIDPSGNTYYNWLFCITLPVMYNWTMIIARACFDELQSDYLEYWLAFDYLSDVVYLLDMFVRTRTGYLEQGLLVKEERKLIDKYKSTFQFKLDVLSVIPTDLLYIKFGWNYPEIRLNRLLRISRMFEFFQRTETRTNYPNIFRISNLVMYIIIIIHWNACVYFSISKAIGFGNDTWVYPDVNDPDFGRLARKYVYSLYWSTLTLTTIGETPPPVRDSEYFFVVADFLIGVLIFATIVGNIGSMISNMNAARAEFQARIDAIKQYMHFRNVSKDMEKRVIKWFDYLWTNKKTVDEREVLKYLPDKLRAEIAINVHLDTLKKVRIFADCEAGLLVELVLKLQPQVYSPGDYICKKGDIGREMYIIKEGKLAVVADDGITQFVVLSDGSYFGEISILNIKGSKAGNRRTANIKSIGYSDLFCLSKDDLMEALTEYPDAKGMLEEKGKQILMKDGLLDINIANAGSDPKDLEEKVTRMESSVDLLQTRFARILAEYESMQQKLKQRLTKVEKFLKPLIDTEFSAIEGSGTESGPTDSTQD

[4] = molecular target: T2, rat olfactory CNG channel (CNG2, α homomultimer) (Rattus norvegicus, UniProt Q00195); format: biochemical
T2 sequence (Q00195 1-664): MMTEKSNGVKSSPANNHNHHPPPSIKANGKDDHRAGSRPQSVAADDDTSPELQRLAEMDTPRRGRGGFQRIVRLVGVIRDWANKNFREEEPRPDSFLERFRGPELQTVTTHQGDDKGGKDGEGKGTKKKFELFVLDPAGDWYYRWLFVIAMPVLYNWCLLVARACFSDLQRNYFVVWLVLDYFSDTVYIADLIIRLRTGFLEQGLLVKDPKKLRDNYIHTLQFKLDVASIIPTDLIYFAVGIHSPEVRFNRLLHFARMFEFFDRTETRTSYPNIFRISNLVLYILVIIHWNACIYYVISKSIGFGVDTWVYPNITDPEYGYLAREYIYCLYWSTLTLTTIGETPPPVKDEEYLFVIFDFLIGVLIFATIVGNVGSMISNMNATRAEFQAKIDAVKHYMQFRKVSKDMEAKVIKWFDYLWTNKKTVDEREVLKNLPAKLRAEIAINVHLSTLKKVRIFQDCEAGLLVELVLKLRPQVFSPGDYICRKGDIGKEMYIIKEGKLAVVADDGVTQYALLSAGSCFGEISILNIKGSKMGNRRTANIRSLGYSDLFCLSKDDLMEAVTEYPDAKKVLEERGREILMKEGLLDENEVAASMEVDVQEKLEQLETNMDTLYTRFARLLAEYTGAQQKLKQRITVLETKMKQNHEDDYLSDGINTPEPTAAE

[5] = molecular target: T3, CHM 11 rod/olfactory chimeric CNG channel (Bos taurus / Rattus norvegicus, UniProt Q00194+Q00195); assay: DAG dose-response on chimera CHM11, inside-out patches from Xenopus oocytes; format: biochemical, bovine/rat; conditions: saturating 2 mM cGMP, five patches
T3 sequence (Q00194 1-690): T1 sequence (Q00194 1-690)
T3 sequence (Q00195 1-664): T2 sequence (Q00195 1-664)
Procedure, shortened: (§1)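 Chimera cRNA injected into Xenopus oocytes, held at 15°C overnight then 18°C for 1–10 d; vitelline membrane removed. […] 1,2-DiC8 from DMSO stock added stepwise to bath (0.05–48 μM; DMSO <1.2%). Leak-subtracted currents; Hill fit to averaged data, scaled to maximal inhibition.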

[6] = molecular target: T4, CHM 13 rod/olfactory chimeric CNG channel (Bos taurus / Rattus norvegicus, UniProt Q00194+Q00195); assay: DAG dose-response on chimera CHM13, inside-out patches from Xenopus oocytes; format: biochemical, bovine/rat; conditions: saturating 2 mM cGMP, six patches
T4 sequence (Q00194 1-690): T1 sequence (Q00194 1-690)
T4 sequence (Q00195 1-664): T2 sequence (Q00195 1-664)
Procedure, shortened: as §1

[7] = molecular target: T5, CHM 3 rod/olfactory chimeric CNG channel (Bos taurus / Rattus norvegicus, UniProt Q00194+Q00195); assay: DAG dose-response on chimera CHM3, inside-out patches from Xenopus oocytes; format: biochemical, bovine/rat; conditions: saturating 2 mM cGMP, 4 patches
T5 sequence (Q00194 with tags, fused parts or gaps): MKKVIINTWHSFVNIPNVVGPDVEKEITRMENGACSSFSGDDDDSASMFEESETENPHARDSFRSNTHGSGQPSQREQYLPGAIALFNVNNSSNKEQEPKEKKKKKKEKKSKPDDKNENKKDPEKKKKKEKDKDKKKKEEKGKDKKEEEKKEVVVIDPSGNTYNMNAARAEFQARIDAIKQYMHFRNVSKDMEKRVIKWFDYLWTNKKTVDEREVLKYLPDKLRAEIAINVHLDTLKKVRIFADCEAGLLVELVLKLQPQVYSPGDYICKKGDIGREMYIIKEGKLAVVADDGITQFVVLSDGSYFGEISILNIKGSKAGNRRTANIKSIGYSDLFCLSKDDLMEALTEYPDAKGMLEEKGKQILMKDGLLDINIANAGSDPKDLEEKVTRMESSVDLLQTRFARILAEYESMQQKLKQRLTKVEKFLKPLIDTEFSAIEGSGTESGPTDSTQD
T5 sequence (Q00195 147-381): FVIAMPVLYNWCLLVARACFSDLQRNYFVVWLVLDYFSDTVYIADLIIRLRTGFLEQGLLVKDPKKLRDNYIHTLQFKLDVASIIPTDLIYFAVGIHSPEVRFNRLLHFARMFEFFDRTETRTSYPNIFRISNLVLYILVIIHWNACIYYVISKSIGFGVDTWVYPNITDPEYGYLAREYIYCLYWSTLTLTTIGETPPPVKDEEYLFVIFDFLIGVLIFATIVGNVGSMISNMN
Procedure, shortened: as §1

[8] = molecular target: T6, mutant rod CNG channel H468Q (H468Q and A483V), α homomultimer (Bos taurus, UniProt Q00194, A483V/H468Q); format: biochemical, bovine
T6 sequence (Q00194 1-690 H468Q/A483V): T1 sequence (Q00194 1-690) with H468Q, A483V

[9] = molecular target: T7, mouse olfactory CNG channel (Mus musculus, UniProt Q62398); assay: Single-channel recording of olfactory channel with DAG; format: biochemical; conditions: +80 mV, saturating cGMP, with and without DAG
T7 sequence (Q62398 1-664): T2 sequence (Q00195 1-664) with P50S, Q69R, V77I, D115G, G118D, V297A, D611E, T661A, A662V
Procedure, shortened: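 Three to five continuous 1-s records per condition, filtered at 5 kHz and sampled at 25 kHz. Amplitude histograms from full records were fit with Gaussians to obtain mean single-channel current.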

CNG channels = conditions: ref Fodor et al. 1997; cited from earlier work

CCCCCCCC(=O)OC[C@H](COP(=O)([O-])OCC[N+](C)(C)C)OC(=O)CCCCCCC [1,2-dioctanoyl phosphatidylcholine]
critical micelle concentration [1]: 270 µM

CCCCCCCC(=O)OCC(O)COC(=O)CCCCCCC [1,3-DiC8]
effectiveness of inhibition relative to 1,2-DiC8 [2]: just as effective as 1,2-DiC8

CCCCCCCC(=O)OC[C@H](CO)OC(=O)CCCCCCC [DAG, 1,2-dioctanoyl-sn-glycerol]
factor of increase of cGMP K1/2 ([3]; 0.5 μM DAG): 3.2 | reduction in the maximal current with DAG ([3]; 0.5 μM DAG, cGMP dose-response): 29% | IC50 ([3]; IC50 for DAG inhibition, saturating 2 mM cGMP, 11 patches): 830 nM | Hill coefficient n of DAG inhibition ([3]; low cGMP (~30 μM), single patch): 1.3 | DAG concentration completely suppressing cGMP-activated currents ([3]; saturating 2 mM cGMP): ~3 µM | Hill coefficient n of DAG inhibition ([3]; saturating 2 mM cGMP): 1.7 | INmax (maximal inhibition by DAG) ([3]; saturating 2 mM cGMP): 100% | factor of increase of cGMP K1/2 ([4]; 0.5 μM DAG): 2.2 | reduction in the maximal current with DAG ([4]; 0.5 μM DAG, cGMP dose-response): 3% | inhibition of cGMP-activated current by DAG ([4]; 0.5 μM DAG, saturating 100 μM cGMP): small effect | Hill coefficient n of DAG inhibition ([4]; low cGMP (1.5 μM), single patch): 1.4 | Hill coefficient n of DAG inhibition ([4]; saturating 100 μM cGMP): 1.4 | INmax (maximal inhibition by DAG) ([4]; saturating 100 μM cGMP): 31% | suppression of cGMP-activated currents at high DAG ([4]; saturating (100 μM) cGMP, DAG as high as 12 μM): only partial suppression | difference between DAG IC50 of rod and olfactory channel ([4]; saturating cGMP, rod vs olfactory): approximately a fourfold difference | Hill coefficient n of DAG inhibition [5]: 1.6 | Hill coefficient n of DAG inhibition [6]: 2.8 | Hill coefficient n of DAG inhibition [7]: 1.6 | IC50 [8]: 330 nM | single-channel amplitude with DAG ([8]; +80 mV, saturating cGMP, with and without 0.25 μM DAG, patch with two channels): 2.1 pA | extent of inhibition by DAG ([8]; saturating cGMP): fully inhibited | single-channel amplitude with DAG [9]: 3.2 pA

Nc1nc2c(ncn2[C@@H]2O[C@@H]3COP(=O)(O)O[C@H]3[C@H]2O)c(=O)[nH]1 [cGMP]
EC50 ([4]; read-out: K1/2 for activation by cGMP, with 0.5 μM DAG, +100 mV, single patch): 4000 nM | Hill coefficient n of cGMP activation ([4]; with 0.5 μM DAG): 2.8 | Hill coefficient n of cGMP activation ([4]; without DAG): 2.8

CCCCNc1ccc(C(=O)OCCN(C)C)cc1 [tetracaine]
Hill coefficient of inhibition (CNG channels): ~1

— paper PMC2231817 (The Journal of General Physiology, 2000)
